Shown are actives, neighbours in structure and some others; about 3.5% of the full set was active somewhere.
MrgX1 ag: activates human MrgX1 receptor signaling | Q96LB2 | MrgX1-HEK293 cells, Fluo-4 calcium fluorescence, agonist mode; hits give high values | B-score at 10 µM | hit rate 0.44% among 310,000 | AID 588627;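 active means calcium response B-score plate-corrected fluorescence ratio at least 3 library SD, with starting fluorescence B-score inside 5 SD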
Target sequence (Q96LB2 whole entry, looked up): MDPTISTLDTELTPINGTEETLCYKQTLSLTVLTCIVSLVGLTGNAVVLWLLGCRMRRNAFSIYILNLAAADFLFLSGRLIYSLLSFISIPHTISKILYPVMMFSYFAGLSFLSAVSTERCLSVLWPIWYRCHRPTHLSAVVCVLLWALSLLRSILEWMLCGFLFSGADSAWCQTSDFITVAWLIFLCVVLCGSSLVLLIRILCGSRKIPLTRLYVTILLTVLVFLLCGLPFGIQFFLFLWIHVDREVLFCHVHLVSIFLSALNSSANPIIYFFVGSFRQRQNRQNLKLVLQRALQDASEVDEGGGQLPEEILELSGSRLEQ
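Test system: HEK293 cells stably expressing human MrgX1 receptor; amount: 15,000 cells per well; doses: compound delivered in addition one of three; times: overnight plating before 1 h dye loading; detection: Fluo-4 NW calcium-flux fluorescence, kinetic read; read-out basis: B-scored fluorescence response ratio; controls: positive and negative controls per plate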
MrgX1 PAM: allosterically activates human MrgX1 receptor signaling. Q96LB2. MrgX1-HEK293, Fluo-4 calcium flux, FDSS; hits give high values. B-score at 10 µM. hit rate 0.63% among 310,000. AID 588675;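 active means plate-corrected calcium response at least 3 library SD above typical, normal starting fluorescence, not activating the receptor alone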;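 further: compound read alongside a low EC10 to EC30 dose of BAM8-22 agonist; peak minus trough fluorescence over baseline measured at the second addition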
MrgX1 antag: human MrgX1 receptor antagonism, primary screen; Q96LB2; MRGX1-HEK293 calcium flux, Fluo-4, BAM8-22 antagonism; hits give low values; B-score at 10 µM; hit rate 1.3% among 310,000; AID 588676;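 active means calcium-response B-score plate-corrected more than 3 library SD below zero, starting fluorescence within 5 deviations, no agonist response on first addition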;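 further: peak minus trough fluorescence over baseline after final BAM8-22 challenge near maximal dose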
RGS4 act: potentiators or activators of RGS4; AID 463111; B-score at 10 µM; hit rate 0.92% among 310,000; HEK293 M3R/inducible RGS4, carbachol calcium flux Fluo4; hits give low values;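 active means B-score of the integrated calcium signal more than 4 SD below the library mean, with starting fluorescence not abnormally high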;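 further: negative B-score means reduced calcium response which marks RGS4 activation or potentiation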
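Assay system: HEK293 FlpIn-TREx cells, stable M3R, doxycycline-inducible RGS4 / Probe or stimulus: carbachol, ECmax concentration / Times: overnight RGS4 induction, 30 min dye load 37 °C, 20 min compound RT / Signal: kinetic calcium fluorescence imaging with Fluo4-AM dye, 2 µM / Measure: Agonist-evoked peak-minus-minimum fluorescence over baseline, integrated ratio, B score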
RGS4 block: human RGS4 inhibition. P49798. HEK293 M3R/RGS4 inducible, Fluo-4 calcium flux; hits give high values; triggered by carbachol at its EC20. B-score at 10 µM. hit rate 0.45% among 310,000. AID 463165;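 active means B-score, a plate-corrected calcium signal, over three deviations above library mean, with baseline fluorescence within five deviations of library mean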;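 further: RGS4 expression induced by doxycycline in cells with stable M3 receptor; B-score is computed from the integrated fluorescence ratio over baseline after carbachol; higher B-score means a larger calcium signal and so more RGS4 inhibition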
Target sequence (P49798 whole entry, looked up): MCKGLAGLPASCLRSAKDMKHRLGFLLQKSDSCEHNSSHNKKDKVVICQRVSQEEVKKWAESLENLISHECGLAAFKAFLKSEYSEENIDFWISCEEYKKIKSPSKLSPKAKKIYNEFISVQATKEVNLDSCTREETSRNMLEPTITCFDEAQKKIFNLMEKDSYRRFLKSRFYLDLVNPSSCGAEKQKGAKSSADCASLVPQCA
MrgX1 ant reconf: confirmation of human MrgX1 receptor antagonists. shares compounds with MrgX1 antag. MrgX1-HEK293, BAM8-22 calcium flux, Fluo-4; hits give low values. remaining BAM8-22 calcium response % of control (hits give low values), % at 10 µM. hit rate 19% among 2,300;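 active means remaining agonist calcium response no higher than 100% minus 3 SD of agonist-only control wells, with starting fluorescence near control levels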;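 further: agonist BAM8-22 given at a near maximal EC90 to ECmax level; peak minus minimum fluorescence divided by baseline after agonist addition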
HEK293 Ca flux: MrgX1 antagonist counter-screen hit in parental HEK293 cells; shares compounds with MrgX1 antag; Fluo-4 calcium fluorescence, FDSS; fluorescence ratio F(max-min)/F0 at 10 µM; hit rate 2% among 4,000; AID 624111;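 active means duplicate-averaged calcium fluorescence ratio at least three times the standard deviation of buffer wells, a nonspecific response in parental cells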
HEK293 Ca counter: MrgX1 allosteric activator counter-screen hit in parental HEK293 cells. shares compounds with MrgX1 antag. parental HEK293 calcium flux, Fluo-4 fluorescence ratio; hits give high values. fluorescence ratio F(max-min)/F0 at 10 µM. hit rate 0.4% among 4,000. AID 624114;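 active means calcium fluorescence ratio, averaged over duplicates, at least 3 SD of the buffer-well ratio, meaning a nonspecific response in receptor-free cells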;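 further: untransfected parental HEK293 lacking MrgX1 used as counterscreen for MrgX1 allosteric activators; fluorescence change taken during the second addition on a kinetic imager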
HEK293 Ca cntr2: activity in parental HEK293 cells lacking MrgX1 receptor; fluorescence ratio F(max-min)/F0 at 10 µM; Fluo-4 calcium fluorescence (FDSS); hits give high values; AID 624115; shares compounds with MrgX1 antag; hit rate 8.7% among 4,000;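 active means calcium fluorescence ratio at least three times the spread of buffer wells, meaning a non-specific response in parental cells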
Starred values were filed as active, the others as inactive; i = inactive; / = no result shown; ! = not active in a repeat.

SMILES	MrgX1 ag	MrgX1 PAM	MrgX1 antag	RGS4 act	RGS4 block	MrgX1 ant reconf	HEK293 Ca flux	HEK293 Ca counter	HEK293 Ca cntr2
CC1(C)CC(=O)C(C=Nc2cc(C(=O)c3ccccc3)ccc2N)=C(O)C1	i	i	-6.8*	i	i	73%*	i	i	i
Cc1ccccc1C(=O)Oc1ccc(Br)cc1C(=S)N1CCCC1	i	i	-9.4*	i	i	i	i	i	i
COC(=O)c1c(NC(=O)CSc2ccccc2N)sc(C)c1C	i	i	-4.7*	i	i	i	i	i	i
COc1ccc(NC(=O)Cn2nnc(-c3ccccc3NC(=O)c3cccs3)n2)cc1	i	i	-7*	i	i	i	i	i	i
Cn1c(SCC(=O)c2cc(Cl)c(Cl)s2)nnc1-c1ccco1	i	i	-4.8*	i	i	i	i	i	i
COc1ccc(S(=O)(=O)Nc2cccc(-c3ccc4nncn4n3)c2)c(OC)c1	i	i	i	i	i	/	/	/	/
CCc1ccc(OCC(=O)Nc2ccc3oc(=O)ccc3c2)cc1	i	i	i	i	i	/	/	/	/
Nc1nc(SCC(=O)NCCC(c2ccccc2)c2ccccc2)n[nH]1	i	i	i	i	i	/	/	/	/
CCN(CC)CCN1C(=O)Cn2c(C)c(C)c3cccc1c32	i	i	-5*!	i	i	i	i	i	i
COc1ccc(Cc2ccc(OC)c(N)c2)cc1N	i	i	-5.5*	i	i	i	i	i	i
O=C1OC(Nc2cc(Br)cc3cccnc23)c2ccccc21 (configuration not stated)	i	i	i	i	i	/	/	/	/
Cc1cc(C(=O)NC(C)c2ccccc2)c2cc(F)ccc2n1 (configuration not stated)	i	i	-5.4*	i	i	i	i	i	i
CCOCCCNC(=O)CCN1C(=O)c2ccccc2Sc2ncccc21	i	i	i	i	i	/	/	/	/
Cc1ccccc1NC(=O)Cc1nc(CCl)cs1	i	i	-5.4*	i	i	i	i	i	i
CCn1c(CNS(=O)(=O)c2ccc(Br)cc2)n[nH]c1=S	i	i	i	i	i	/	/	/	/
Cc1ccc(C(=O)Nc2ccccc2C(=O)NCc2ccco2)cc1S(=O)(=O)N1CCCCC1	i	i	i	i	i	/	/	/	/
CCOC(=O)C1=C(CS(=O)(=O)c2ccc(C)cc2)NC(=O)NC1c1ccc(O)c(OC)c1 (configuration not stated)	i	i	i	i	i	/	/	/	/
COCCn1c(=S)[nH]c2cc(OC)c(OC)cc2c1=O	i	i	-9.1*	i	i	i	i	i	i
C#CCSc1nnnn1-c1ccc(OCC)cc1	i	i	i	i	i	/	/	/	/
COC(=O)c1cc(=O)n(Cc2ccc(F)cc2)c(=Nc2ccccc2)s1	i	i	i	i	i	/	/	/	/
COc1ccccc1OCC(=O)Nc1ccc(S(=O)(=O)NC(C)=O)cc1	i	i	-6.7*	i	i	i	i	i	i
Cc1cc(NC(=S)Nc2cccnc2)ccc1Br	i	i	-5.2*	i	i	86%*	i	i	i

Screening data from PubChem.
